From PubChem
Sampled rows, rich in hits. Any-hit rate of the full collection: about 3.1%.
KCNQ1 inh: blocks the human KCNQ1 potassium channel; CHO-K1 KCNQ1, FluxOR thallium flux fluorescence; active compounds read high; B-score at 10 µM; 1.3% of 310,000 active; AID 2642;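 active = compounds whose thallium flux B-score, printed positive for inhibition, exceeds three library SD while starting fluorescence stays within three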;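 note: channel opened by potassium depolarization with thallium stimulus after 20 min compound exposure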
KCNQ1 pot: potentiates or activates the human KCNQ1 potassium channel; CHO-K1 KCNQ1, thallium flux FluxOR fluorescence; active compounds read high; AID 2648; P51787; 0.35% of 310,000 active; B-score at 10 µM;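 active = fluorescence ratio B-score, a plate-corrected score, at least three library SD, with initial intensity B-score within 5 SD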
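Assay system: stable KCNQ1 CHO-K1 line; medium: assay buffer, equal DMSO in all wells; timing: 90 min dye loading and 20 min compound exposure, both at room temperature; technique: kinetic FluxOR thallium fluorescence, 10-s 1-Hz baseline, 110-s post-stimulus read; read-out basis: B score of baseline-normalized fluorescence ratio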
KCNK9 inh: inhibitors of human KCNK9 two-pore domain potassium channel; Q9NPC2; HEK293 KCNK9, FluxOR thallium flux fluorescence; active compounds read low; B-score at 10 µM; 1.2% of 310,000 active;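 active = ratio B-score over 3 SD below the library mean, with starting fluorescence within 5 SD of its mean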;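 note: negative B-score means less thallium flux so channel inhibition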
KCNK3 inh: human KCNK3 channel inhibition, primary screen; O14649; CHO-KCNK3 thallium flux, FluxOR fluorescence; active compounds read low; B-score at 10 µM; 0.84% of 340,000 active; AID 602410;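 active = B-score under library mean minus 4 SD, starting fluorescence ratio at most library mean plus 5 SD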;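 note: more negative B-score means stronger inhibition of thallium flux through KCNK3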
hERG rescue: compounds protecting human hERG from proarrhythmic drug block. CHO-hERG, FluxOR thallium flux, dofetilide IC70 present. activation (rescue from dofetilide block), less the hit threshold, % at 10 µM. AID 1511. 0.51% of 310,000 active;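 active = activation above the mean of controls blocked by dofetilide plus 5 SD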;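 note: thallium influx through hERG after potassium depolarization seen as dye fluorescence rise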
Target sequence (Q12809 whole entry, looked up): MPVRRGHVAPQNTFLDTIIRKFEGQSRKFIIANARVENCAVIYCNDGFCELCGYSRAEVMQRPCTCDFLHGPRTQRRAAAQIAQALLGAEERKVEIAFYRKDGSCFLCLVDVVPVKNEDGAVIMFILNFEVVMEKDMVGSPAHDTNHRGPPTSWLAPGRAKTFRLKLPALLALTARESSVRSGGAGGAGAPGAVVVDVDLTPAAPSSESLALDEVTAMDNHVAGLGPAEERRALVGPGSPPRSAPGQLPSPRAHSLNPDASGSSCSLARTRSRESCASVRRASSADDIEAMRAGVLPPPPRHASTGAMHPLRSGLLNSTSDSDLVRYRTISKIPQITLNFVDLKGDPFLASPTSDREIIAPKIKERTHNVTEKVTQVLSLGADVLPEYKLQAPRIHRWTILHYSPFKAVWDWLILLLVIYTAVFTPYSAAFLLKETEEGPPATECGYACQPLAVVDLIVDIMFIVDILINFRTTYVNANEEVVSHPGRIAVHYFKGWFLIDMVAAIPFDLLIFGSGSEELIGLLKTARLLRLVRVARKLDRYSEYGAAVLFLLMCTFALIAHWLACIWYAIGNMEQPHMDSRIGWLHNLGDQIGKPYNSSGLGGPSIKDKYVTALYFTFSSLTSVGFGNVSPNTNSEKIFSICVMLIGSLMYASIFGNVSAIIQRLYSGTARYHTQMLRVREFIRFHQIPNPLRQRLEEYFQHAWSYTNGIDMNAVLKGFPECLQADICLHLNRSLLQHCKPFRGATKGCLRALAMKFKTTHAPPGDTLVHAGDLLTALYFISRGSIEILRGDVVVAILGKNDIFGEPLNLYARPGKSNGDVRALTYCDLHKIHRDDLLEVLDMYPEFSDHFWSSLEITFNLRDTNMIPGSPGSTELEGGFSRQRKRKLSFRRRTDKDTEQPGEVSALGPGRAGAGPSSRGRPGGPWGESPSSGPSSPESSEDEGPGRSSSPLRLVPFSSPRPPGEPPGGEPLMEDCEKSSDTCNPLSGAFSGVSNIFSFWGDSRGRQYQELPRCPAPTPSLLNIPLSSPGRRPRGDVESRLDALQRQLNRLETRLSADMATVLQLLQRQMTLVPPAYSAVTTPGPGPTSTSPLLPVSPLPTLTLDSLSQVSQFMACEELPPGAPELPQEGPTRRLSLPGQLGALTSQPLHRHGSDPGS
* hit, by the source's call; i = inactive; . = no result given.

SMILES	KCNQ1 inh	KCNQ1 pot	KCNK9 inh	KCNK3 inh	hERG rescue
O=S1(=O)CCOC[C@H](CC2CCCCC2)N1Cc1ccccc1Br	i	i	i	i	-6
O=[N+]([O-])c1cc(C(F)(F)F)ccc1N1CCCNCC1	i	i	i	i	7.9*
COc1cc2ncnc(NCc3cccs3)c2cc1OC	i	i	i	i	5.0*
Cc1nn(-c2ccccc2)c(C)c1C(=O)OCC(=O)N(C)c1c(N)n(Cc2ccccc2)c(=O)[nH]c1=O	i	i	i	i	-11
NC(=O)c1cc(S(=O)(=O)N2CCN(c3ccc([N+](=O)[O-])cc3)CC2)cs1	7*	i	i	i	-9
C[C@@H]1CN([C@@H](C)CO)C(=O)c2cccc(NC(=O)Nc3ccc4c(c3)OCO4)c2O[C@H]1CN(C)S(=O)(=O)c1cn(C)cn1	.	.	.	i	.
COc1ccc(NC(=O)CSc2nnc(COc3ccccc3)n2Cc2ccco2)cc1OC	i	i	i	i	5.1*
COCCn1c(SCC(=O)Nc2sccc2C(N)=O)nc2cc(Cl)ccc2c1=O	i	i	i	-9.2*	-14
COc1cccc(NC(=S)N(CCc2c(C)[nH]c3ccccc23)Cc2cccs2)c1	.	.	.	-9.2*	.
CCCCc1cc(=O)oc2cc(OCC(=O)NC3CCN(Cc4ccccc4)CC3)ccc12	i	i	i	i	-10
Cc1ccc(-c2cc(C(=O)Nc3cc(C)ccc3O)no2)cc1	i	i	-7.8*	i	-8
COc1ccc(CN(C)C(c2ccccc2)c2nnnn2-c2ccccc2C)c(OC)c1C (stereo unspecified)	i	i	-7.9*	i	-20
O=C1C(Cl)=C(NCc2cccnc2)C(=O)c2ccccc21	9*	i	i	i	-17
Cc1ccc(-c2cc3cccc[n+]3cc2-c2ccc(C)cc2)cc1	8*	i	i	i	-29
CCC(=O)N1CCN(c2nc3ccc(Br)cc3s2)CC1	i	i	i	i	-6
Cc1cccc(C(=O)NCC(=O)NC(C)c2ccc(-n3ccnc3)cc2)c1 (stereo unspecified)	i	i	i	i	-10
FC(F)Sc1ccc(NC(=S)NCC2CCCCC2)cc1	9*	i	-7.3*	i	-16
CCN(CC(=O)Nc1ccc2c(c1)OCCO2)C(=O)c1ccc(S(=O)(=O)N(C)C)cc1	i	i	i	i	-9
O=[N+]([O-])c1cc(Cl)cc(/C=N/NC(=S)Nc2ccc(S(=O)(=O)N3CCOCC3)cc2)c1O	8*	i	i	i	-1
CC(=O)Nc1ccc(CN2CCCCCCC2)cc1	i	i	i	i	-19
O=C(COC(=O)C1CC(=O)N(Cc2ccccc2)C1)c1ccc(Br)cc1 (stereo unspecified)	i	i	i	i	-9
CCCNCC1C(Oc2ccc(Cl)cc2Cl)C(=O)N1c1cccc(C)c1C (stereo unspecified)	i	i	-6.7*	i	-19
Cc1cc(-c2nnc(SCC(=O)Nc3ccc(C(F)(F)F)cc3)n2C)no1	i	i	i	i	6.2*
Cc1ccc(OCC(=O)NNC(=S)NC(=O)C(C)(C)C)c(Br)c1	i	9*	i	i	-5
CC(C)CC(COCc1ccc(Cl)cc1)N1CCN(C(=O)c2cccc(C(F)(F)F)c2)CCC1=O (stereo unspecified)	i	i	i	i	-14
SMILES	KCNQ1 inh	KCNQ1 pot	KCNK9 inh	KCNK3 inh	hERG rescue
O=C(N/N=C/c1coc2ccccc2c1=O)c1cc(Br)c(O)c(Br)c1	8*	i	i	i	-30
C/C(=N\N=C(c1ccccc1)c1ccccc1)c1ccco1	7*	i	i	i	-15
CC(=O)c1c(C)[nH]c(C(=O)Nc2nc(-c3ccc(-c4ccccc4)cc3)cs2)c1C	8*	i	i	i	-29
CCN(CC)CC(O)COCCC12CC3CC(CC(C3)C1)C2 (stereo unspecified)	i	i	i	i	4
CC1=NN(c2ccccc2)C(=O)/C1=C\c1c(C)[nH]n(-c2ccccc2)c1=O	i	i	i	i	-10
Fc1cccc(CO/N=C/c2c(-c3ccccc3)nc3ccc(Cl)cn23)c1	i	i	-6.6*	i	6.7*
Cc1cccc(OCCC(=O)Nc2ccc(S(=O)(=O)N3CCCC3)cc2)c1	i	i	i	i	-5
Cc1noc(NS(=O)(=O)c2ccc(NC(=O)NC(C)(C(F)(F)F)C(F)(F)F)cc2)c1C	i	i	i	i	-6
O=C(CCCN1C(=O)/C(=C\c2ccccc2)SC1=S)Nc1ccc(C(=O)O)cc1	i	i	i	i	-4
Cc1ccc([N+](=O)[O-])cc1NC(=O)Nc1onc(C)c1C	i	i	i	i	-14
Oc1c(Br)cc(Br)cc1C=NCc1ccc(F)cc1	i	12*	i	i	1
CCOc1ncccc1C(=O)OCC(=O)Nc1cc(C(C)(C)C)ccc1OC	.	.	.	i	.
CN(C)c1ncc(C2=C(Cl)C(=O)C(N3CCCC3)=C(Cl)C2=O)s1	7*	i	i	i	-46
Cc1ccc(C)c(S(=O)(=O)C(C#N)c2nc3ccccc3nc2N2CCCC2)c1 (stereo unspecified)	i	i	-8.1*	i	-11
COc1ccc(C(=O)Nc2cccc3ccccc23)cc1	i	i	i	i	-9
COC(=O)c1[nH]c2ccc(Br)cc2c1NC(=O)CN1CCCc2ccccc21	6*	i	i	i	-3
CCOc1ccc(OCCC(=O)OCC(=O)N2CCN(S(=O)(=O)c3ccc(Cl)cc3)CC2)cc1	i	i	i	i	-4
COC(=O)c1cc(=O)n(Cc2ccco2)c(=Nc2ccc(F)c(Cl)c2)s1	7*	i	i	i	-6
CC(C)Cc1ccc(CN2CCCC(NC(=O)CCN3CCOCC3)C2)cc1 (stereo unspecified)	i	i	i	i	-8
Cc1ccc(C)c(C(=O)c2ccccc2NC(=O)c2ccccn2)c1	i	i	i	i	-6
Cn1nc(C(=O)NNC(=O)C(CCC(N)=O)NS(=O)(=O)c2ccc(Cl)cc2)c2ccccc2c1=O (stereo unspecified)	.	.	.	i	.
COc1ccc(OCCCCn2c(CO)nc3ccccc32)cc1	i	i	i	i	-10
COc1ccc(-n2c(C)cc(C(=O)CCl)c2C)cc1	i	8*	i	i	-19
Cc1ccc(-c2csc(NC(=O)c3cc([N+](=O)[O-])ccc3N3CCOCC3)n2)cc1	i	i	i	i	-10
